# Ends that are not written are not given here.
# B1: Slob57ΔN15: amino-terminal 15 residue–truncated Slob57 (deletion of residues 2–16) (protein)
# chain: MNSAVTGHDPFVRPPVPEKKVRNIMKKLHKANGLKRSNSAIEFDVSALTAANRRQIYSSNRSASSEQDNSDLSEHSEKSPLVSARLDNLARLFFSKSMPAETGSRDTIDSVLTTRPNIKYQYSALDSGNGIVERSPRERAQREKALNATQEWIQGANGRYEVIAHLDEIGSRHGKNWFLVTDASVRTDRLQTLLPLPPDCVAFEDLPPNECAREILMELLGSLHHPYIYPVLDLGFLRNSSYNYACLVTPFNSRGSLKDLIYKAQWNEPWARKYTRKPNGLPVSQVQRLGRQILEALLFLKERGFPLHGHLHSGNVILQNGAARLSGLENGLLGLSSRINAVMWSRSVTEIENVDIVCFGHLLYEMCTGQELTTPKPSMRVLEMELQHYPQIGQTRKQILEILGLIFEPPSGVCPSVEDLVLCDLFRSIDLRELRGPCFSTIKPSLSRSTLNLLQAVKKRQCASLGHSLSEANSPCTPPSTPHDRRTGVLPAPYEVFRMY
# B2: Slob57: ion channel auxiliary protein that binds to and modulates the Drosophila Slowpoke channel (dSlo) (protein)
# chain: MFKFNKAAQQQRIDNRNSAVTGHDPFVRPPVPEKKVRNIMKKLHKANGLKRSNSAIEFDVSALTAANRRQIYSSNRSASSEQDNSDLSEHSEKSPLVSARLDNLARLFFSKSMPAETGSRDTIDSVLTTRPNIKYQYSALDSGNGIVERSPRERAQREKALNATQEWIQGANGRYEVIAHLDEIGSRHGKNWFLVTDASVRTDRLQTLLPLPPDCVAFEDLPPNECAREILMELLGSLHHPYIYPVLDLGFLRNSSYNYACLVTPFNSRGSLKDLIYKAQWNEPWARKYTRKPNGLPVSQVQRLGRQILEALLFLKERGFPLHGHLHSGNVILQNGAARLSGLENGLLGLSSRINAVMWSRSVTEIENVDIVCFGHLLYEMCTGQELTTPKPSMRVLEMELQHYPQIGQTRKQILEILGLIFEPPSGVCPSVEDLVLCDLFRSIDLRELRGPCFSTIKPSLSRSTLNLLQAVKKRQCASLGHSLSEANSPCTPPSTPHDRRTGVLPAPYEVFRMY
# B3: Slob57ΔN5: amino-terminal five residue–truncated Slob57 (deletion of residues 2–6) (protein)
# chain: MAAQQQRIDNRNSAVTGHDPFVRPPVPEKKVRNIMKKLHKANGLKRSNSAIEFDVSALTAANRRQIYSSNRSASSEQDNSDLSEHSEKSPLVSARLDNLARLFFSKSMPAETGSRDTIDSVLTTRPNIKYQYSALDSGNGIVERSPRERAQREKALNATQEWIQGANGRYEVIAHLDEIGSRHGKNWFLVTDASVRTDRLQTLLPLPPDCVAFEDLPPNECAREILMELLGSLHHPYIYPVLDLGFLRNSSYNYACLVTPFNSRGSLKDLIYKAQWNEPWARKYTRKPNGLPVSQVQRLGRQILEALLFLKERGFPLHGHLHSGNVILQNGAARLSGLENGLLGLSSRINAVMWSRSVTEIENVDIVCFGHLLYEMCTGQELTTPKPSMRVLEMELQHYPQIGQTRKQILEILGLIFEPPSGVCPSVEDLVLCDLFRSIDLRELRGPCFSTIKPSLSRSTLNLLQAVKKRQCASLGHSLSEANSPCTPPSTPHDRRTGVLPAPYEVFRMY
# Experiments:
# [1] = tested on: BK channels; settings: wild type and calcium bowl mutant channels; ref Zakharov et al., 2005; cited from earlier work
# [2] = molecular target: Drosophila Slowpoke calcium-dependent potassium channel (dSlo) (Drosophila melanogaster, UniProt Q03720); test: Inside-out patch recording of dSlo current with peptide on the cytoplasmic side; format: cell-based
# In short: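 Inside-out patches came from CHO cells transfected with dSlo, in symmetrical 150 mM KCl, 0.5 mM HEDTA, 1 mM Mg²⁺, 10 mM HEPES pH 7.2, with 7 μM free Ca²⁺, at room temperature. Peptide was dissolved in the bath (cytoplasmic side). Patches were stepped from −80 to +140 mV; the mean current over the last 10 ms was normalized to the same patch before peptide. A Hill equation fit across concentrations gave IC50.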
# [3] = tested on: dSlo; test: Coimmunoprecipitation of Slobs with dSlo from CHO cell lysates, Western blot; format: binding, Drosophila; settings: cotransfected CHO cells, anti-Slob immunoprecipitation
# In short: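 Slobs were cotransfected with the channel into CHO cells (Ham's F-12, 10% FBS, penicillin/streptomycin) using Lipofectamine 2000. Lysis was 1 d later in Tris-HCl pH 7.5/NaCl/KCl/NaF/1% CHAPS buffer with DTT and protease inhibitors. The 16,000 g supernatant was incubated with anti-Slob for 2 h at 4°C, then protein A/G agarose overnight at 4°C, with four PBS washes. SDS-PAGE, nitrocellulose, anti-dSlo 1 h at RT, HRP anti-rabbit, ECL. Controls were blank vector and nontransfected cells.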
# [4] = tested on: dSloD5N5 (calcium bowl mutant of dSlo); format: cell-based, Drosophila
# In short: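 CHO cells were cotransfected 1:1 (molar) with dSloD5N5 and Slob57 or truncation mutants using Lipofectamine 2000. Whole-cell recording was done 1 d later at room temperature with 2–4 MΩ pipettes, in symmetrical 150 mM KCl, 0.5 mM HEDTA, 2 mM MgCl₂, 10 mM HEPES pH 7.2, with 110 or 300 μM free Ca²⁺ in the pipette. Holding was −80 mV, then −120 mV afterward. 350-ms pulses were used for inactivation; 100-ms pulses gave G–V from peak tail currents and V1/2. Mean ± SEM, ANOVA/Bonferroni.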
# Drosophila Slowpoke calcium-dependent potassium channel (dSlo), sequence (Q03720 whole entry): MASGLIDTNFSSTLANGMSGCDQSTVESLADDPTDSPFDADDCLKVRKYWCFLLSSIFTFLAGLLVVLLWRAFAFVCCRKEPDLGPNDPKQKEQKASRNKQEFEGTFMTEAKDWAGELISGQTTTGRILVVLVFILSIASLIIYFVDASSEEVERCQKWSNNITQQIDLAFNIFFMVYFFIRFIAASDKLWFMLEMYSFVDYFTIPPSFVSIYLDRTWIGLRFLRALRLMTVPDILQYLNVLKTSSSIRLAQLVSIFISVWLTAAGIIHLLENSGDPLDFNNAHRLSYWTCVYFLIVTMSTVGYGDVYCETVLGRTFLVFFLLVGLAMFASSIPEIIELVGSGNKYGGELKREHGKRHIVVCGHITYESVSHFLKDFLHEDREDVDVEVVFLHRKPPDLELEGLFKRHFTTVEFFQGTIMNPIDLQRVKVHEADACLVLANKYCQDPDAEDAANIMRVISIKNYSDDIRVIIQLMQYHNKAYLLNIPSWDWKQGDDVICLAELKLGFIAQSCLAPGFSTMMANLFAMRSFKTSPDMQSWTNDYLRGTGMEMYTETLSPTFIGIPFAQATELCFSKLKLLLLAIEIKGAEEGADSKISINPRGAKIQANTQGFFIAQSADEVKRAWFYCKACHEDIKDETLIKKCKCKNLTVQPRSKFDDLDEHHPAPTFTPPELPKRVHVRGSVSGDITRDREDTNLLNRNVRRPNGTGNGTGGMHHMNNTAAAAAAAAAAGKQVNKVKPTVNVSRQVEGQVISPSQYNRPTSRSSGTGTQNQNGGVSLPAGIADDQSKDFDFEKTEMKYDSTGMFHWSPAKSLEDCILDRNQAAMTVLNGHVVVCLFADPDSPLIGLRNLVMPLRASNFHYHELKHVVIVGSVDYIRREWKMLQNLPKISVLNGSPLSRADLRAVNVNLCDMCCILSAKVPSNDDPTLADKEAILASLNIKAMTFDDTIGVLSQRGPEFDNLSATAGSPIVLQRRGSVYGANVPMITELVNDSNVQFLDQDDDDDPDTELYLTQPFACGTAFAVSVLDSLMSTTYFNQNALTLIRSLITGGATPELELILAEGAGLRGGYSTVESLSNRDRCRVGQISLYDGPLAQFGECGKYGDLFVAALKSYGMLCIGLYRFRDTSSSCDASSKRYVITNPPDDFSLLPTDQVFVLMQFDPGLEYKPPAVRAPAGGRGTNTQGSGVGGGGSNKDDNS
molecule,measurement,setting,value
CC(=O)c1c(O)c(C)c(O)c(Cc2c(O)c3c(c(C(=O)/C=C/c4ccccc4)c2O)OC(C)(C)C=C3)c1O [mallotoxin],Ca2+ dependence of the modulation of BK channels,[1],independent of Ca^2+ binding
MFKFNK [MFKFNK],IC50,[2],31 µM
same,Kd,[2],162 µM
B1,binding to dSlo (coimmunoprecipitation),[3],still bind to dSlo
B2,shift of the conductance–voltage relationship of dSloD5N5,"[4]; 100-ms test pulse, 110 μM free Ca2+",does not rightward shift
same,modulation of V1/2 of dSloD5N5,"[4]; 100-ms test pulse, 300 μM free Ca2+",not modulated
same,inactivation of dSloD5N5,"[4]; coexpression in CHO cells, whole cell, 110 μM free Ca2+, 350-ms test pulse",causes dSloD5N5 inactivation
B3,binding to dSlo (coimmunoprecipitation),[3],still bind to dSlo

# Reference: article PMC2151581 (The Journal of General Physiology, 2006)
